Key:
[1] = Tmax in athymic nude mouse at 100 mg/kg, po; type: ADME, organism-based; set-up: dose 100 mg/kg, route oral; details: in vivo
In short: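 Female athymic nude mice (20–25 g, n = 3) received a single oral dose of 100 mg/kg in Pharmatek #6, calculated as free base. Blood was drawn into K3EDTA at 15 and 30 min and at 1, 2, 4, 6 and 24 h. Plasma was analyzed by LC-MS/MS. Parameters came from noncompartmental linear-trapezoidal analysis; mean ± SD reported.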

[2] = biological target: Serine/threonine-protein kinase PLK1 (Homo sapiens, UniProt P53350); assay: Inhibition of PLK1 in human HEK293 cells after 1 hr by competition binding assay; type: cell-based
Serine/threonine-protein kinase PLK1, sequence (P53350 whole entry): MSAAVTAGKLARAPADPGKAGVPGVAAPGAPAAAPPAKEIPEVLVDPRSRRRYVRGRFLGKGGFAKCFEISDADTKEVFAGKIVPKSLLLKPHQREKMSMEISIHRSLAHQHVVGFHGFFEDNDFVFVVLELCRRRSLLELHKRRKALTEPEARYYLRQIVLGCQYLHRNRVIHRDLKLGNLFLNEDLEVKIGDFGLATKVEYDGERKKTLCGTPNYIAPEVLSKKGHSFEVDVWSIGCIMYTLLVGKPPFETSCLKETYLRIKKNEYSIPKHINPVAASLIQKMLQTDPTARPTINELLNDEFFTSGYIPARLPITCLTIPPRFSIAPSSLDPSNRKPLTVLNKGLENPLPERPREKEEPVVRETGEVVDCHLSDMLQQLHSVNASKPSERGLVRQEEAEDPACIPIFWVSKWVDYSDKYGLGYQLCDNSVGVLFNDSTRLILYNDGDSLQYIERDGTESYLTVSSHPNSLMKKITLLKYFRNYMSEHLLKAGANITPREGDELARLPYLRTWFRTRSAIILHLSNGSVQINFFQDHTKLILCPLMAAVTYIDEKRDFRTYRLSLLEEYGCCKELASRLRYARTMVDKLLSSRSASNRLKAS
In short: (§1)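 KINOMEscan competition binding. Binding reactions ran at rt for 1 h. Unbound kinase was captured on an immobilized affinity ligand and quantified by qPCR. Each kinase was tested individually.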

[3] = Half life in human liver microsomes; type: ADME, Microsome
In short: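 Pooled liver microsomes (0.5 mg/mL) in 0.1 M phosphate pH 7.4 with 6.5 mM MgCl2 and compound at 1 μM (0.2% DMSO). NADPH (1 mM) started the reaction at 37 °C, with minus-NADPH and testosterone controls. Aliquots taken at 0, 5, 15, 30 and 60 min were quenched in acetonitrile; duplicates.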

[4] = biological target: Hepatocyte growth factor receptor (Homo sapiens, UniProt P08581); assay: Inhibition of cMET in human HEK293 cells after 1 hr by competition binding assay; type: cell-based; in short: as §1
Hepatocyte growth factor receptor, sequence (P08581 whole entry): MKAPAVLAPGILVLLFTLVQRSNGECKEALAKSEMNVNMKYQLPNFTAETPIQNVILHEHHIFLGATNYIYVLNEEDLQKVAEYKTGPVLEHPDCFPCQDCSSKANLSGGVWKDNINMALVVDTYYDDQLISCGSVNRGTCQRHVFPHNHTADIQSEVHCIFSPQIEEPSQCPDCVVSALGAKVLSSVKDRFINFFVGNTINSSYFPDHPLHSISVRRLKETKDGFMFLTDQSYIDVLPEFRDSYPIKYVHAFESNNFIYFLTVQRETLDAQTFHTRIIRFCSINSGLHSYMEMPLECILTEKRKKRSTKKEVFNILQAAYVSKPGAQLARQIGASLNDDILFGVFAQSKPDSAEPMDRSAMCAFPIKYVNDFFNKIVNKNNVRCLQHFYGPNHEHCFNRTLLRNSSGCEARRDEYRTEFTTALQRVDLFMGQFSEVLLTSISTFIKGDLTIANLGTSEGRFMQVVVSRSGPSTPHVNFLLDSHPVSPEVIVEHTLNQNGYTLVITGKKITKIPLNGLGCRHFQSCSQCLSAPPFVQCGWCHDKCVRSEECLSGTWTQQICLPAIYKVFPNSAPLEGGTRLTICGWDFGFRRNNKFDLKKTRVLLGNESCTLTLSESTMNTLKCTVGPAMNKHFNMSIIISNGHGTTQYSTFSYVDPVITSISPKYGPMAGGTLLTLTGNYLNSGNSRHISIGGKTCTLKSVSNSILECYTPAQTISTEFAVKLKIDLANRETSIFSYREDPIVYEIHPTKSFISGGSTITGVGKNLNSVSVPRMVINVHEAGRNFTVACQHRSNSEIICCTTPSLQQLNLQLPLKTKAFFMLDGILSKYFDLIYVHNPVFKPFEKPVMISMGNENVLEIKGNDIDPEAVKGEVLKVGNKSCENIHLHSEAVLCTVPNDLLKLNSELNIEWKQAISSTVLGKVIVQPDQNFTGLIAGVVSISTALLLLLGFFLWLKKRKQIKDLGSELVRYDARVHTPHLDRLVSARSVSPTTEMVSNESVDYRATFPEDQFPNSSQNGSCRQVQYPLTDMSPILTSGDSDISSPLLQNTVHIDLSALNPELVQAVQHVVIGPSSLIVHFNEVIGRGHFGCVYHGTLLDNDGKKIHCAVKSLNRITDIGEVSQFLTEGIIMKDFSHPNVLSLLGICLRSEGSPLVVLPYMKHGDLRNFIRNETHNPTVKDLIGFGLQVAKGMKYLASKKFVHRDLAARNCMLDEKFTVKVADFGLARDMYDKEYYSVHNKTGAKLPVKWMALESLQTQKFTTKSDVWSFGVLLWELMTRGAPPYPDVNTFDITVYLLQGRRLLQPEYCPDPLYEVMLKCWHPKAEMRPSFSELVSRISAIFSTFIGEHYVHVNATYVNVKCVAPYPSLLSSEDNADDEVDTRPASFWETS

Mus musculus [5] = assay: Toxicity in athymic nude mouse xenografted with human COLO205 cells at 10 mg/kg, po bid for 14 days measured upto 1 week post dosing; type: organism-based, COLO 205; set-up: dose 10 mg/kg, route oral; details: in vivo
In short: (§2)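 Athymic nude mice (20–25 g) were inoculated subcutaneously in the flank with 1×10^6 Colo-205 cells. At 150–200 mm3 they were randomized (n = 10/group) to oral vehicle (22% HPβCD) or 10, 30 or 100 mg/kg BID for 14 days. Calipers were used three times weekly. Body weight and behavior were monitored, with 7–10 days of follow-up after dosing. Partial regression meant volume falling in ≥3 successive measurements, ending below baseline but still palpable.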

Mus musculus [6] = assay: Toxicity in athymic nude mouse xenografted with human COLO205 cells at 10 mg/kg, po bid for 14 days; type: organism-based, COLO 205; set-up: dose 10 mg/kg, route oral; details: in vivo, 336 h; in short: as §2
Mus musculus [7] = assay: Toxicity in athymic nude mouse xenografted with human COLO205 cells at 100 mg/kg, po bid for 14 days; type: organism-based, COLO 205; set-up: dose 100 mg/kg, route oral; details: in vivo, 336 h; in short: as §2
[8] = biological target: ALK tyrosine kinase receptor (Homo sapiens, UniProt Q9UM73); assay: Inhibition of ALK in human HEK293 cells after 1 hr by competition binding assay; type: cell-based
ALK tyrosine kinase receptor, sequence (Q9UM73 whole entry): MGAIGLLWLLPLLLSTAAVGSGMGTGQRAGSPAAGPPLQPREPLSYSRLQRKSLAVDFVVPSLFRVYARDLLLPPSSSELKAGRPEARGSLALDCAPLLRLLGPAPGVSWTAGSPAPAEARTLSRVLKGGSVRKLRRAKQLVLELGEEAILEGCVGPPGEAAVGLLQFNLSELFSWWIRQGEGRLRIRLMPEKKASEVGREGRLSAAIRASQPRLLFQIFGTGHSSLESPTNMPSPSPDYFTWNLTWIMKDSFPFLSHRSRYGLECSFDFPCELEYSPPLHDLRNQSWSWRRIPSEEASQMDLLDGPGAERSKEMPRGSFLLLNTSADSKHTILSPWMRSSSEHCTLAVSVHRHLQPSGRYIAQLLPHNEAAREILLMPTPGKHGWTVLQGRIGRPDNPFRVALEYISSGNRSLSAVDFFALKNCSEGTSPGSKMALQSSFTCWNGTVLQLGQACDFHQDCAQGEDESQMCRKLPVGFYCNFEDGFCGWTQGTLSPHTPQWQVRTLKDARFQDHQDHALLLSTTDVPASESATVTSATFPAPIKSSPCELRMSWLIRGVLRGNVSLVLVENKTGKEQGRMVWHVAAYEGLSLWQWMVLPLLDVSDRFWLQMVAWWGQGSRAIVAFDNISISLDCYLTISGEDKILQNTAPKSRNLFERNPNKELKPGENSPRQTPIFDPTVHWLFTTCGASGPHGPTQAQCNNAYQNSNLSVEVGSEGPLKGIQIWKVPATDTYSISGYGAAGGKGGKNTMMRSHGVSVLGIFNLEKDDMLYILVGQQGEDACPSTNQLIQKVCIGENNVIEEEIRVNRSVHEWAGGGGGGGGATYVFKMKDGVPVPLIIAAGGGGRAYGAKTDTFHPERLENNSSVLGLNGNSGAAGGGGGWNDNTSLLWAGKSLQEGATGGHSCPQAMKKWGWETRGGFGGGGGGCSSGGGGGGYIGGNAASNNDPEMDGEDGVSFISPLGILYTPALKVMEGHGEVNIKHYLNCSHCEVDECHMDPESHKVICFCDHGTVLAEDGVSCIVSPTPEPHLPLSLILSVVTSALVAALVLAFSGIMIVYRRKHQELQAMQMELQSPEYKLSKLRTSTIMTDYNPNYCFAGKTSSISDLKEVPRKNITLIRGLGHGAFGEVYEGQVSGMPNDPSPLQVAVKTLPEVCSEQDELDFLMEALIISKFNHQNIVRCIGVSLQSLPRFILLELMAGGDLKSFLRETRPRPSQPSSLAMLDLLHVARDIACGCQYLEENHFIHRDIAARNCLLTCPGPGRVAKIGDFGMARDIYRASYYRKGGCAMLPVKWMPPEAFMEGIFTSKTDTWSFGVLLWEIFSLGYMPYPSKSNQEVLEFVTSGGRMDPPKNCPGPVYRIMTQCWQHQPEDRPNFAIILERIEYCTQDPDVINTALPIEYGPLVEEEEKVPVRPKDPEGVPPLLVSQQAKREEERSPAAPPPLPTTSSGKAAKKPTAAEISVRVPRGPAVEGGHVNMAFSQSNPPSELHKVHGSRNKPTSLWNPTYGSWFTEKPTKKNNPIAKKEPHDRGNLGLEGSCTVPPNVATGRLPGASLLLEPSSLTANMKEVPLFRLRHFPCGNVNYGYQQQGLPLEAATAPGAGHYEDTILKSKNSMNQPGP
In short: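 Unbound kinase was captured on immobilized affinity ligand and quantified by qPCR. Kd came from eleven serial 3-fold dilutions, as the mean of duplicates.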

[9] = biological target: Serine/threonine-protein kinase B-raf (Homo sapiens, UniProt P15056, V600E)
Serine/threonine-protein kinase B-raf, sequence (P15056 2-766 V600E limits assumed): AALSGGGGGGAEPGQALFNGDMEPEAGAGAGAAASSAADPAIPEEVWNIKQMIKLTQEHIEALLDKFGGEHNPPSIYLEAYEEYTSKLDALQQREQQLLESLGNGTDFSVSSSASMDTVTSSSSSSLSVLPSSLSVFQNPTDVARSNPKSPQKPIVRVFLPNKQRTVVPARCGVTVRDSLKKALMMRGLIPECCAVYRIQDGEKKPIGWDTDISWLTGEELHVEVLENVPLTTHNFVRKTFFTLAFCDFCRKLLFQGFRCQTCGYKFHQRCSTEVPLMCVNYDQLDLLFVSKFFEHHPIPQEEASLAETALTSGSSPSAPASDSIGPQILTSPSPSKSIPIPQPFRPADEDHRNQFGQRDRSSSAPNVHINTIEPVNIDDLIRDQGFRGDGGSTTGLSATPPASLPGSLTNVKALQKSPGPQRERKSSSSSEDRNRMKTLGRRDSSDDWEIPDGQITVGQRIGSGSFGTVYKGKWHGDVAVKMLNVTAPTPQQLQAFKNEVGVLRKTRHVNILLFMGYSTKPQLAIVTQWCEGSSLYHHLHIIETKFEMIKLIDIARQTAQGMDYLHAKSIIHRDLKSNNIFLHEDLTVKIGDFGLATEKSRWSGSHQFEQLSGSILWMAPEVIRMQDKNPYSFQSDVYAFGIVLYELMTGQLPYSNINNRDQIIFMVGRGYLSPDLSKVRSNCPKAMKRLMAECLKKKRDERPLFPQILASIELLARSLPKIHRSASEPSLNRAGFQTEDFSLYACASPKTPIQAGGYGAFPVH

- Tmax [1]: 1.3 h
- Kd [2]: > 10000 nM
- half-life [3]: > 1 h
- Kd [4]: 513 nM
- Kd [8]: > 10000 nM
- IC50 [9]: 82 nM
Compound: COc1cc2ncnc(Oc3cccc(NC(=O)Nc4cc(C(C)(C)C(F)(F)F)on4)c3)c2cc1OC [CEP-32496]
- Activity (Mus musculus [5]): Non-toxic
- Activity (Mus musculus [6]): Non-toxic
- Activity (Mus musculus [7]): Non-toxic
